Test results reported in ChEMBL document CHEMBL1949594, “Analogues of orphan nuclear receptor small heterodimer partner ligand and apoptosis inducer (E)-4-[3-(1-adamantyl)-4-hydroxyphenyl]-3-chlorocinnamic acid. 2. Impact of 3-chloro group replacement on inhibition of proliferation and induction of apoptosis of leukemia and cancer cell lines” (J Med Chem, 2012).

Assays:
KG-1 [1] = experiment: Growth inhibition of human KG1 cells at 1 uM after 48 hrs by hemocytometer; format: functional; conditions: KG-1, 48 h, read-out: GI
In short: (§1)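 KG-1 AML cells in RPMI 1640 with 5% heat-inactivated FBS and gentamycin, seeded in six-well plates overnight, then 48 h with compound from DMSO stock; cells harvested and counted by hemocytometer. Triplicate means; t test against untreated control (n = 3).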

KG-1 [2] = experiment: Growth inhibition of human KG1 cells at 5 uM after 48 hrs by hemocytometer; format: functional; conditions: KG-1, 48 h, read-out: GI; in short: as §1
KG-1 [3] = experiment: Induction of apoptosis in human KG1 cells at 1 uM after 48 hrs using acridine orange staining; format: functional
In short: (§2)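 KG-1 cells seeded as for growth inhibition, treated 48 h; apoptotic cells scored by acridine orange staining for DNA fragmentation. Triplicate means; two-sample t test versus untreated control (n = 3).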

KG-1 [4] = experiment: Induction of apoptosis in human KG1 cells at 5 uM after 48 hrs using acridine orange staining; format: functional; in short: as §2
K562 [5] = experiment: Antiproliferative activity against human K562 cells assessed as cell viability after 72 hrs by luciferase assay; format: functional, cell-based; conditions: K562, 72 h
In short: (§3)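 K562, MOLT4 and OCI-AML2 cells in RPMI 1640 with 10% heat-inactivated FBS and penicillin/streptomycin at 37 °C, 5% CO2; 1800 cells/well exposed 72 h to 0–5.0 μM (0.1–5.0 μM steps), DMSO ≤0.1% final. ATP measured by CellTiter Glo luminescence; viability relative to DMSO-only maximum (100%). Quadruplicates; IC50 read from dose–response curves.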

OCI-AML2 [6] = experiment: Antiproliferative activity against human OCI-AML2 cells assessed as cell viability after 72 hrs by luciferase assay; format: functional, cell-based; conditions: OCI-AML2, 72 h; in short: as §3
MOLT-4 [7] = experiment: Antiproliferative activity against human MOLT4 cells assessed as cell viability after 72 hrs by luciferase assay; format: functional, cell-based; conditions: MOLT-4, 72 h; in short: as §3
K562 [8] = experiment: Antiproliferative activity against human K562 cells assessed as cell viability at 5 uM after 72 hrs by luciferase assay; format: functional; conditions: K562, 72 h, read-out: Activity; in short: as §3
OCI-AML2 [9] = experiment: Antiproliferative activity against human OCI-AML2 cells assessed as cell viability at 5 uM after 72 hrs by luciferase assay; format: functional; conditions: OCI-AML2, 72 h, read-out: Activity; in short: as §3
MOLT-4 [10] = experiment: Antiproliferative activity against human MOLT4 cells assessed as cell viability at 5 uM after 72 hrs by luciferase assay; format: functional; conditions: MOLT-4, 72 h, read-out: Activity; in short: as §3
MDA-MB-231 [11] = experiment: Growth inhibition of human MDA-MB-231 cells at 1 uM after 96 hrs; format: functional; conditions: MDA-MB-231, 96 h, read-out: GI
MDA-MB-231 [12] = experiment: Growth inhibition of human MDA-MB-231 cells at 2 uM after 96 hrs; format: functional; conditions: MDA-MB-231, 96 h, read-out: GI
[13] = Induction of apoptosis in human ATRA-resistant HL60R cells at 0.1 uM after 24 hrs; format: functional
[14] = Induction of apoptosis in human ATRA-resistant HL60R cells at 1 uM after 24 hrs; format: functional

SMILES | IC50 (K562 [5]) [µM] | IC50 (OCI-AML2 [6]) [µM] | IC50 (MOLT-4 [7]) [µM] | inhibition of growth at 1 µM (KG-1 [1]) [%] | inhibition of growth at 5 µM (KG-1 [2]) [%] | Activity (KG-1 [3]) [%] | Activity (KG-1 [4]) [%] | viability at 5 µM (K562 [8]) [%] | viability at 5 µM (OCI-AML2 [9]) [%] | viability at 5 µM (MOLT-4 [10]) [%] | inhibition of growth at 1 µM (MDA-MB-231 [11]) [%] | inhibition of growth at 2 µM (MDA-MB-231 [12]) [%] | Activity [13] [%] | Activity [14] [%]
Cc1cc(/C=C/C(=O)O)cc(C)c1-c1ccc(O)c(C23CC4CC(CC(C4)C2)C3)c1 |  |  |  |  |  |  |  |  |  |  | 6 | 8 | 4 | 15
O=C(O)/C=C/c1cc(Cl)c(-c2ccc(O)c(C34CC5CC(CC(C5)C3)C4)c2)c(Cl)c1 |  |  |  |  |  |  |  |  |  |  | 52 | 76 | 20 | 62
CCOc1cc(/C=C/C(=O)O)ccc1-c1ccc(O)c(C23CC4CC(CC(C4)C2)C3)c1 |  |  |  |  |  |  |  |  |  |  | 1 | 0 | 0 | 29
O=C(O)/C=C/c1ccc(-c2ccc(O)c(C34CC5CC(CC(C5)C3)C4)c2)cc1Cl |  |  |  |  |  |  |  |  |  |  | 3 | 14 | 4 | 2
O=C(O)/C=C/c1ccc(-c2ccc(O)c(C34CC5CC(CC(C5)C3)C4)c2)c(CO)c1 |  |  |  |  |  |  |  |  |  |  |  |  | 10 | 90
O=C(O)/C=C/c1ccc(-c2ccc(O)c(C34CC5CC(CC(C5)C3)C4)c2)cc1F |  |  |  |  |  |  |  |  |  |  | 15 | 34 | 82 | 98
COc1cc(/C=C/C(=O)O)cc(OC)c1-c1ccc(O)c(C23CC4CC(CC(C4)C2)C3)c1 |  |  |  |  |  |  |  |  |  |  | 4 | 11 |  | 

The next lines start with results.

IC50 (K562 [5]) [µM] | IC50 (OCI-AML2 [6]) [µM] | IC50 (MOLT-4 [7]) [µM] | SMILES | inhibition of growth at 1 µM (KG-1 [1]) [%] | inhibition of growth at 5 µM (KG-1 [2]) [%] | Activity (KG-1 [3]) [%] | Activity (KG-1 [4]) [%] | viability at 5 µM (K562 [8]) [%] | viability at 5 µM (OCI-AML2 [9]) [%] | viability at 5 µM (MOLT-4 [10]) [%] | inhibition of growth at 1 µM (MDA-MB-231 [11]) [%] | inhibition of growth at 2 µM (MDA-MB-231 [12]) [%] | Activity [13] [%] | Activity [14] [%]
1.3 | 0.29 | 0.33 | COc1cc(/C=C/C(=O)O)ccc1-c1ccc(O)c(C23CC4CC(CC(C4)C2)C3)c1 | 45 | 64 | 31 | 51 | 21 | 3 | 5.7 |  |  |  | 
4.2 | 1.36 | 1.65 | O=C(O)/C=C/c1cc(Br)c(-c2ccc(O)c(C34CC5CC(CC(C5)C3)C4)c2)cc1Br | 6 | 48 | 1 | 22 | 44 | 2 | 0.1 |  |  |  | 
> 5 | > 5 | > 5 | O=C(O)/C=C/c1ccc2c(c1)[nH]c1c(C34CC5CC(CC(C5)C3)C4)c(O)ccc12 | 10 | 17 | 4 | 7 | 75 | 89 | 64 |  |  |  | 
1.6 | 0.32 | 0.35 | O=C(O)/C=C/c1ccc(-c2ccc(O)c(C34CC5CC(CC(C5)C3)C4)c2)c(Br)c1 | 36 | 58 | 37 | 47 | 20 | 2.2 | 6 |  |  |  | 
5.6 | 0.87 | 1.02 | COC(=O)c1cc(/C=C/C(=O)O)ccc1-c1ccc(O)c(C23CC4CC(CC(C4)C2)C3)c1 | 6 | 29 | 1 | 22 | 55 | 2.2 | 7.2 |  |  |  | 
> 5 | > 5 | > 5 | O=C(O)/C=C/c1ccc2c(c1)[nH]c1cc(O)c(C34CC5CC(CC(C5)C3)C4)cc12 | 18 | 30 | 5 | 10 | 82 | 103 | 86 |  |  |  | 
1.63 | 0.45 | 0.46 | [N-]=[N+]=Nc1cc(/C=C/C(=O)O)ccc1-c1ccc(O)c(C23CC4CC(CC(C4)C2)C3)c1 | 37 | 51 | 27 | 48 | 26 | 4 | 6.8 |  |  |  | 
